Broadly, the IC50 is the concentration that gives 50% inhibition.

The record followed here is BindingDB's records for doi:10.1021/jm2005767 (Virginia Commonwealth University, 2011).

This test deals with Prothrombin (Homo sapiens, UniProt P00734). The experiment in a line: Inhibition of human alpha-thrombin assessed as spectrozyme TH hydrolysis after 10 mins by spectrophotometric analysis. The method, boiled down: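 Human α-thrombin (~5 nM initial) preincubated 10 min with inhibitor (4 μg/ml to 5 mg/ml stocks) at 25 °C. Buffer: 20 mM Tris-HCl pH 7.4, 100 mM NaCl, 2.5 mM CaCl2, 0.1% PEG 8000. Fractional residual activity fitted to logistic equation (Hill slope fixed at 1) for IC50 and efficacy ΔY.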

SMILES strings stand for the structures.

On to `CCOC(=O)c1c(C)oc2cc(OC(=O)N3CCOCC3)c(OS(=O)(=O)O)cc12`, for which the IC50 was > 2.5 mM.
